Source: ChEMBL document CHEMBL2346629, “Discovery and characterization of novel allosteric FAK inhibitors” (Eur J Med Chem, 2013)

Legend:
[1] = target: Dual specificity protein kinase TTK (Homo sapiens) (UniProt P33981); assay: Inhibition of TTK (unknown origin) using [gamma-33P]ATP assessed as residual activity at 3 uM
[2] = target: Proto-oncogene tyrosine-protein kinase receptor Ret (Homo sapiens) (UniProt P07949); assay: Inhibition of RET (unknown origin) using [gamma-33P]ATP assessed as residual activity at 3 uM
[3] = tested on: Epidermal growth factor receptor (Homo sapiens), P00533 [L858R]; assay: Inhibition of EGFR L858R mutant (unknown origin) using [gamma-33P]ATP assessed as residual activity at 3 uM; type: protein assay
Procedure, shortened: (§1)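 Reaction Biology HotSpot radiometric profiling panel of 288 kinases (261 wild-type, 27 mutant). Kinase activity was read out by incorporation of [γ-33P]ATP.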

[4] = tested on: Tyrosine-protein kinase ABL1 (Homo sapiens), P00519 [M351T]; assay: Inhibition of ABL1 M351T mutant (unknown origin) using [gamma-33P]ATP assessed as residual activity at 3 uM
Procedure, shortened: (§2)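 Radiometric profiling across 288 kinases (261 wild-type, 27 mutant), run as an outsourced service. Inhibition read out as [gamma-33P]ATP incorporation into substrate.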

[5] = tested on: Tyrosine-protein kinase BTK (Homo sapiens), Q06187 [E41K]; assay: Inhibition of BTK E41K mutant (unknown origin) using [gamma-33P]ATP assessed as residual activity at 3 uM; procedure, shortened: as §2
[6] = target: Leucine-rich repeat serine/threonine-protein kinase 2 (Homo sapiens) (UniProt Q5S007); assay: Inhibition of LRRK2 (unknown origin) using [gamma-33P]ATP assessed as residual activity at 3 uM
Procedure, shortened: (§3)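 Radiometric kinase profiling service covering 288 kinases (261 wild-type, 27 mutant). Inhibition was read as incorporation from [γ-³³P]ATP.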

[7] = target: Serine/threonine-protein kinase 26 (Homo sapiens) (UniProt Q9P289); assay: Inhibition of MST4 (unknown origin) using [gamma-33P]ATP assessed as residual activity at 3 uM
[8] = tested on: Platelet-derived growth factor receptor alpha (Homo sapiens), P16234 [T674I]; assay: Inhibition of PDGFRa T674I mutant (unknown origin) using [gamma-33P]ATP assessed as residual activity at 3 uM
[9] = tested on: Proto-oncogene tyrosine-protein kinase receptor Ret (Homo sapiens), P07949 [V804M]; assay: Inhibition of RET V804M mutant (unknown origin) using [gamma-33P]ATP assessed as residual activity at 3 uM
[10] = target: Epidermal growth factor receptor (Homo sapiens) (UniProt P00533); assay: Inhibition of EGFR (unknown origin) using [gamma-33P]ATP assessed as residual activity at 3 uM; procedure, shortened: as §1
[11] = target: G protein-coupled receptor kinase 4 (Homo sapiens) (UniProt P32298); assay: Inhibition of GRK4 (unknown origin) using [gamma-33P]ATP assessed as residual activity at 3 uM; procedure, shortened: as §3
[12] = target: Ribosomal protein S6 kinase alpha-6 (Homo sapiens) (UniProt Q9UK32); assay: Inhibition of RSK4 (unknown origin) using [gamma-33P]ATP assessed as residual activity at 3 uM
[13] = target: Aurora kinase B (Homo sapiens) (UniProt Q96GD4); assay: Inhibition of Aurora B (unknown origin) using [gamma-33P]ATP assessed as residual activity at 3 uM; procedure, shortened: as §2
Chain of Aurora kinase B (Homo sapiens) (Q96GD4 whole entry): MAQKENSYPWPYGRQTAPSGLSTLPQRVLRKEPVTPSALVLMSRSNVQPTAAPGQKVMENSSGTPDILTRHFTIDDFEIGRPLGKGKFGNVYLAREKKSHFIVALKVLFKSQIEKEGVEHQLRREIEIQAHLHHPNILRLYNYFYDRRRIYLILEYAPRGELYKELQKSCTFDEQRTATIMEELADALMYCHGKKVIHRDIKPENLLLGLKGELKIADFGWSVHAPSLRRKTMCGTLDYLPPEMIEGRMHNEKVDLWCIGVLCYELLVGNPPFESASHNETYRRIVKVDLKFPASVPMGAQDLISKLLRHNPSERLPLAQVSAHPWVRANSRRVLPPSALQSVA

[14] = target: Ephrin type-A receptor 5 (Homo sapiens) (UniProt P54756); assay: Inhibition of EPHA5 (unknown origin) using [gamma-33P]ATP assessed as residual activity at 3 uM; procedure, shortened: as §1
[15] = target: Casein kinase II subunit alpha' (Homo sapiens) (UniProt P19784); assay: Inhibition of CK2a2 (unknown origin) using [gamma-33P]ATP assessed as residual activity at 3 uM; procedure, shortened: as §1
[16] = target: Ribosomal protein S6 kinase alpha-3 (Homo sapiens) (UniProt P51812); assay: Inhibition of RSK2 (unknown origin) using [gamma-33P]ATP assessed as residual activity at 3 uM
[17] = target: Serine/threonine-protein kinase WNK2 (Homo sapiens) (UniProt Q9Y3S1); assay: Inhibition of WNK2 (unknown origin) using [gamma-33P]ATP assessed as residual activity at 3 uM
Chain of Serine/threonine-protein kinase WNK2 (Homo sapiens) (Q9Y3S1 whole entry, canonical isoform): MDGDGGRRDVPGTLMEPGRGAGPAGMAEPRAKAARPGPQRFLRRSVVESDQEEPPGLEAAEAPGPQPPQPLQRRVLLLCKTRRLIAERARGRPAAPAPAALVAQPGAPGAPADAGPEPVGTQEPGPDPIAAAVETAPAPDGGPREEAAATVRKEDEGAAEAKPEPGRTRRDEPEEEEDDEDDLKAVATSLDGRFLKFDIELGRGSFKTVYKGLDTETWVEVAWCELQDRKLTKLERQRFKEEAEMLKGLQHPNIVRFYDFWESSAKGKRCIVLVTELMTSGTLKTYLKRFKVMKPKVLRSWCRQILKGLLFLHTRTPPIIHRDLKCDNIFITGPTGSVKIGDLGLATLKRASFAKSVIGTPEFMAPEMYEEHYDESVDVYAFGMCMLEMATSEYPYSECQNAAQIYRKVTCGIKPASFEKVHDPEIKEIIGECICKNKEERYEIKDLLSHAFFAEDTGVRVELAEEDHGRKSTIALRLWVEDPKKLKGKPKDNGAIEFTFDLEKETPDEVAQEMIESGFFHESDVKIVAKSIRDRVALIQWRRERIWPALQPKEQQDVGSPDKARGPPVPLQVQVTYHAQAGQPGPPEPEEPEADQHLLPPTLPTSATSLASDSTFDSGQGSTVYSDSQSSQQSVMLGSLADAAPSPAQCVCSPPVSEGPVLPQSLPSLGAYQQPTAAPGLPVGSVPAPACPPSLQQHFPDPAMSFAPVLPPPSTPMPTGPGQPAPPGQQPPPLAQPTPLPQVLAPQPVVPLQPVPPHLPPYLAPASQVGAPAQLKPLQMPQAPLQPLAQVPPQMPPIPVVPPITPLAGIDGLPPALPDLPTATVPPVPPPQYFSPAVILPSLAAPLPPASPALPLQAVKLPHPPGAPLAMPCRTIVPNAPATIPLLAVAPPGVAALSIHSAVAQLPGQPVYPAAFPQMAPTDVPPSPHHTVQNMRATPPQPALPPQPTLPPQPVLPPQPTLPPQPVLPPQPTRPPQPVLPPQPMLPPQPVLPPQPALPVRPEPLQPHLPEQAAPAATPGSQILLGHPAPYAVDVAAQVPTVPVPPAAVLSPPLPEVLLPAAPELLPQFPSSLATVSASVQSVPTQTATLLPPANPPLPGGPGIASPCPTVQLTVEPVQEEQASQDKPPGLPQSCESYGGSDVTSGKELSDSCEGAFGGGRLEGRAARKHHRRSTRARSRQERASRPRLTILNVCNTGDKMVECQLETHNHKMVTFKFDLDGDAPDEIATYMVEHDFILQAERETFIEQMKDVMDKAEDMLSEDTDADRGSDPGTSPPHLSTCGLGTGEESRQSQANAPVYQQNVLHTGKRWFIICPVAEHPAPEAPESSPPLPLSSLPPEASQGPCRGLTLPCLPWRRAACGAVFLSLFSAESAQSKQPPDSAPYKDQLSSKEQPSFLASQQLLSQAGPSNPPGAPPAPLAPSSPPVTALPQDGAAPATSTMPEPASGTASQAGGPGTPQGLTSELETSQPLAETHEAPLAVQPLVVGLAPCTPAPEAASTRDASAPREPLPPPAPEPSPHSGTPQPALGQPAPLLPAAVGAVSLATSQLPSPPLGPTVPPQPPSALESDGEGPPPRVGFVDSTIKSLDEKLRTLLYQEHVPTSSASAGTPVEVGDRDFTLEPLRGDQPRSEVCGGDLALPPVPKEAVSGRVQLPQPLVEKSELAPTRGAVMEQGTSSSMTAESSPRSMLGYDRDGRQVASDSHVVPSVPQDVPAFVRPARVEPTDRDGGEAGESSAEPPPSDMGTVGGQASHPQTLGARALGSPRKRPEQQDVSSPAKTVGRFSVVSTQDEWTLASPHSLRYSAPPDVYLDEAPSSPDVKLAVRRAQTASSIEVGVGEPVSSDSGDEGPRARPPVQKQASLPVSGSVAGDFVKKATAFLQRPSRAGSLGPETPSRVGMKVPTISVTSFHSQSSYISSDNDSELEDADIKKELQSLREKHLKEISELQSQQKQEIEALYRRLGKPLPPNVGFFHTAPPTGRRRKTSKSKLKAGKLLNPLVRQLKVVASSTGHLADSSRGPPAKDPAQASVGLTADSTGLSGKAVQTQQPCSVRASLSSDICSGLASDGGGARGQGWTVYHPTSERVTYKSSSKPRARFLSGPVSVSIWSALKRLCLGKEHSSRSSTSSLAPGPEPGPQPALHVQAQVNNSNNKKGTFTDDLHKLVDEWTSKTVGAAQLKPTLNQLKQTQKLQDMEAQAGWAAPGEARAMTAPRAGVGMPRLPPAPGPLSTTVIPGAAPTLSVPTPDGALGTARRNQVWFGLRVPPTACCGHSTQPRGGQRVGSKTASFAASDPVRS

[18] = target: Casein kinase I isoform delta (Homo sapiens) (UniProt P48730); assay: Inhibition of CK1d (unknown origin) using [gamma-33P]ATP assessed as residual activity at 3 uM; procedure, shortened: as §2
[19] = target: Rhodopsin kinase GRK7 (Homo sapiens) (UniProt Q8WTQ7); assay: Inhibition of GRK7 (unknown origin) using [gamma-33P]ATP assessed as residual activity at 3 uM; procedure, shortened: as §3
[20] = tested on: Receptor-type tyrosine-protein kinase FLT3 (Homo sapiens), P36888 [D835Y]; assay: Inhibition of FLT3 D835Y mutant (unknown origin) using [gamma-33P]ATP assessed as residual activity at 3 uM; procedure, shortened: as §3
[21] = target: Testis-specific serine/threonine-protein kinase 2 (Homo sapiens) (UniProt Q96PF2); assay: Inhibition of TSSK2 (unknown origin) using [gamma-33P]ATP assessed as residual activity at 3 uM
Chain of Testis-specific serine/threonine-protein kinase 2 (Homo sapiens) (Q96PF2 whole entry): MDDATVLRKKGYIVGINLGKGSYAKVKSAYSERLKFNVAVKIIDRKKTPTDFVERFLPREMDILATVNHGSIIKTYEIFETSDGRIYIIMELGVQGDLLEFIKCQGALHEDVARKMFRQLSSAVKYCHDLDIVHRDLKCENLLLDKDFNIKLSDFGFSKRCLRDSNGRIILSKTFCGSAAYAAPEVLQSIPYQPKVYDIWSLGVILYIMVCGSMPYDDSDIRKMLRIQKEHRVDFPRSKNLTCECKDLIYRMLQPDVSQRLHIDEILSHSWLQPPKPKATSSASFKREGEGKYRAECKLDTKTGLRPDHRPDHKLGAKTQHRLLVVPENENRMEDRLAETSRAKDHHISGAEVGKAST

[22] = target: Insulin receptor (Homo sapiens) (UniProt P06213); assay: Inhibition of IR (unknown origin) using [gamma-33P]ATP assessed as residual activity at 3 uM; procedure, shortened: as §3
[23] = target: Vascular endothelial growth factor receptor 2 (Homo sapiens) (UniProt P35968); assay: Inhibition of KDR (unknown origin) using [gamma-33P]ATP assessed as residual activity at 3 uM; procedure, shortened: as §3
[24] = target: Protein kinase C epsilon type (Homo sapiens) (UniProt Q02156); assay: Inhibition of PKCepsilon (unknown origin) using [gamma-33P]ATP assessed as residual activity at 3 uM
Chain of Protein kinase C epsilon type (Homo sapiens) (Q02156 whole entry): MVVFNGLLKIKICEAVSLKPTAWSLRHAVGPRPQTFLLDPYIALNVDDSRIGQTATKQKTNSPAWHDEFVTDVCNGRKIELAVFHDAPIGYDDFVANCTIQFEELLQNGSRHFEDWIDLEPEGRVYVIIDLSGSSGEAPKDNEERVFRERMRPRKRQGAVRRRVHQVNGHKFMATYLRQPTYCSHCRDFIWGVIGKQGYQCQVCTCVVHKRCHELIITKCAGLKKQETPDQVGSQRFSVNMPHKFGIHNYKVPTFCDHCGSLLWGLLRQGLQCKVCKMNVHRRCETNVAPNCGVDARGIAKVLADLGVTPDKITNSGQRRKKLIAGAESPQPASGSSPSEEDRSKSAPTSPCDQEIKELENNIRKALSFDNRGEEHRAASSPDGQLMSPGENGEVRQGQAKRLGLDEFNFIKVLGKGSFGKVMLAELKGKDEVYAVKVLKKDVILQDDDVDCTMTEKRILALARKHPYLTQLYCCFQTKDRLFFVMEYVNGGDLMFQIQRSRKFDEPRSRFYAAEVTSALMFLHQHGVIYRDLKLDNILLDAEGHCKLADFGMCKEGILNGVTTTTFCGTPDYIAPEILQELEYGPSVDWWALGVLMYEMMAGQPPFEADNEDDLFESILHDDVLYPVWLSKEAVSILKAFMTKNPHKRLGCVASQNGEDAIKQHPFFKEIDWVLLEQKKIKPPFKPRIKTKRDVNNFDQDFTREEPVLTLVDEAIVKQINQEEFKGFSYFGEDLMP

[25] = target: Glycogen synthase kinase-3 beta (Homo sapiens) (UniProt P49841); assay: Inhibition of GSK3B (unknown origin) using [gamma-33P]ATP assessed as residual activity at 3 uM; procedure, shortened: as §3
[26] = target: Serine/threonine-protein kinase Nek6 (Homo sapiens) (UniProt Q9HC98); assay: Inhibition of NEK6 (unknown origin) using [gamma-33P]ATP assessed as residual activity at 3 uM
[27] = target: Calcium/calmodulin-dependent protein kinase kinase 2 (Homo sapiens) (UniProt Q96RR4); assay: Inhibition of CAMKK2 (unknown origin) using [gamma-33P]ATP assessed as residual activity at 3 uM; procedure, shortened: as §2
[28] = target: Phosphorylase b kinase gamma catalytic chain, liver/testis isoform (Homo sapiens) (UniProt P15735); assay: Inhibition of PHKg2 (unknown origin) using [gamma-33P]ATP assessed as residual activity at 3 uM
[29] = target: Ribosomal protein S6 kinase alpha-4 (Homo sapiens) (UniProt O75676); assay: Inhibition of MSK2 (unknown origin) using [gamma-33P]ATP assessed as residual activity at 3 uM
[30] = target: Serine/threonine-protein kinase Nek7 (Homo sapiens) (UniProt Q8TDX7); assay: Inhibition of NEK7 (unknown origin) using [gamma-33P]ATP assessed as residual activity at 3 uM
Chain of Serine/threonine-protein kinase Nek7 (Homo sapiens) (Q8TDX7 whole entry, looked up): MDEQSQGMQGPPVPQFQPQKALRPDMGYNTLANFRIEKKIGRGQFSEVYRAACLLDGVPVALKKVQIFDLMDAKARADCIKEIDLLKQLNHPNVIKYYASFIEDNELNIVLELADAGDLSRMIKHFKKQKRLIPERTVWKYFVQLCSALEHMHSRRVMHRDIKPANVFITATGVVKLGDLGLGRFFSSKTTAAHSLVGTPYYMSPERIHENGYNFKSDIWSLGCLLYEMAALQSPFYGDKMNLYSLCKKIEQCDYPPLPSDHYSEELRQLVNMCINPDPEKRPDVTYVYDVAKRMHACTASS

[31] = target: Ephrin type-A receptor 4 (Homo sapiens) (UniProt P54764); assay: Inhibition of EPHA4 (unknown origin) using [gamma-33P]ATP assessed as residual activity at 3 uM; procedure, shortened: as §1
[32] = target: Tyrosine-protein kinase Lyn (Homo sapiens) (UniProt P07948); assay: Inhibition of LYN (unknown origin) using [gamma-33P]ATP assessed as residual activity at 3 uM; procedure, shortened: as §3

Chain of Dual specificity protein kinase TTK (Homo sapiens) (P33981 whole entry): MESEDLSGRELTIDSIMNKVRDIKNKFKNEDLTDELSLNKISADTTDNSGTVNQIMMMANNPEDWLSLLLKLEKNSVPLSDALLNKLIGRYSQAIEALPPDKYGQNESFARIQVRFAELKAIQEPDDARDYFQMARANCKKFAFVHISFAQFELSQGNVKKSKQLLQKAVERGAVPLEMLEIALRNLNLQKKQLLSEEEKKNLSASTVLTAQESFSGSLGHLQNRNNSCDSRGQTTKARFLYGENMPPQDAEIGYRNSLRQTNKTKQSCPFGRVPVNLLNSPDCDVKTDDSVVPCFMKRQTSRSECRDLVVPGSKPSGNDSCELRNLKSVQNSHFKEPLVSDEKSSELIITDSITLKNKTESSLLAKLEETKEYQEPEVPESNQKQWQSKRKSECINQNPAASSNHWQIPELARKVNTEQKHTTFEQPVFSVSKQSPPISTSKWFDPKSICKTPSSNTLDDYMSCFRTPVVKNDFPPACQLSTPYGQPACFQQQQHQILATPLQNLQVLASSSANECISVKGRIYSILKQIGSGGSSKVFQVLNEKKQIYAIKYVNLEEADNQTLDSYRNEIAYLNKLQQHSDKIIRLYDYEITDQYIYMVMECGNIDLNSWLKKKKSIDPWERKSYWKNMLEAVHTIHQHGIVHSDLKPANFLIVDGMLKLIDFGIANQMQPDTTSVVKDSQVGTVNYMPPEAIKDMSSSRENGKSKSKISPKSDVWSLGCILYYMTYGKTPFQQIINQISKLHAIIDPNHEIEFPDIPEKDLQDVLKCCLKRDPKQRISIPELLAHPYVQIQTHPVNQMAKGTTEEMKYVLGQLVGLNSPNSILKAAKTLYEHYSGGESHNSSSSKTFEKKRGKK

CCc1ccc(-c2ccc3c(c2)-c2[nH]ncc2S(=O)(=O)N3C)cc1
Activity [1]: 74% | Activity [2]: 94% | Activity [3]: 95% | Activity [4]: 66% | Activity [5]: 100% | Activity [6]: 58% | Activity [7]: 98% | Activity [8]: 91% | Activity [9]: 91% | Activity [10]: 97% | Activity [11]: 94% | Activity [12]: 101% | Activity [13]: 86% | Activity [14]: 90% | Activity [15]: 53% | Activity [16]: 84% | Activity [17]: 97% | Activity [18]: 94% | Activity [19]: 85% | Activity [20]: 52% | Activity [21]: 87% | Activity [22]: 94% | Activity [23]: 86% | Activity [24]: 97% | Activity [25]: 103% | Activity [26]: 94% | Activity [27]: 65% | Activity [28]: 85% | Activity [29]: 98% | Activity [30]: 101% | Activity [31]: 95% | Activity [32]: 78%
